# Measurements published in publication PMC4783179 (The Journal of comparative neurology, 2015).
# Where two headings read alike, the source gives them in different places. Marks after values point to notes of the source that are not given here.
# What was measured:
# 5-HT7 = 5-HT7 (Homo sapiens, UniProt P34969); assay: NIMH PDSP binding affinity, human cloned receptor
# 5-HT2B = 5-HT2B (Homo sapiens, UniProt P41595); assay: NIMH PDSP binding affinity, human cloned receptor
# α1B = α1B (Homo sapiens, UniProt P35368); assay: NIMH PDSP binding affinity, human cloned receptor
# adrenergic α1D = adrenergic α1D (Homo sapiens, UniProt P25100); assay: NIMH PDSP binding affinity, human cloned receptor
# dopamine D4 = dopamine D4 (Homo sapiens, UniProt P21917); assay: NIMH PDSP binding affinity, human cloned receptor
# D2 subtype = D2 subtype (Homo sapiens, UniProt P14416); assay: NIMH PDSP binding affinity, human cloned receptor; details: read-out: Affinity, D2 subtype
# [1] = biological target: multidrug resistance 1 protein (MDR1; P-glycoprotein) (Homo sapiens, UniProt P08183); assay: Multidrug resistance; assay type: biochemical; details: read-out: IC50 as potential substrate of MDR1 (P-glycoprotein)
# 5-HT1A receptors [2] = biological target: T1, 5-HT1A receptors (Rattus norvegicus, UniProt P19327); assay: In vitro autoradiography of 18F-Mefway, rat brain slices; assay type: binding
# T1 sequence (P19327 1-422): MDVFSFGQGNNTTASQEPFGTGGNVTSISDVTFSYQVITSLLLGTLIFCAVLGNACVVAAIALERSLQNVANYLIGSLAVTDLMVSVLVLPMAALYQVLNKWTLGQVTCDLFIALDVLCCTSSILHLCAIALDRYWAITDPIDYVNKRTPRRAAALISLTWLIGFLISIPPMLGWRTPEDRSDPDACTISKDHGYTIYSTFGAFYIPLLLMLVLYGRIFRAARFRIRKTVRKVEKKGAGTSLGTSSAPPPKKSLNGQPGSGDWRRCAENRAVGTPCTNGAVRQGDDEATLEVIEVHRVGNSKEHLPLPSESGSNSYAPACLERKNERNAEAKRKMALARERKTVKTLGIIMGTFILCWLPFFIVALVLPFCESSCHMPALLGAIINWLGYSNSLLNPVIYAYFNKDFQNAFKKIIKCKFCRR
# Procedure, shortened: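 Horizontal 10 µm slices covering hippocampus, frontal cortex, dorsal raphe and cerebellum. Sources: frozen brains of male BALB/c mice (25 g) or male Sprague-Dawley rats (250–300 g). Preincubated in 50 mM Tris-HCl pH 7.4 for 10 min at room temperature, then 37–185 kBq/mL tracer at 37 °C for 1 h. […] Washed, then phosphor screen for 24 h. Regional DLU/mm² expressed as ratios to cerebellum as reference.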
# 5-HT1A receptors [3] = biological target: T2, 5-HT1A receptors (Homo sapiens, UniProt P08908); assay: In vitro autoradiography of 18F-Mefway, human postmortem hippocampus sections; assay type: binding
# T2 sequence (P08908 1-422): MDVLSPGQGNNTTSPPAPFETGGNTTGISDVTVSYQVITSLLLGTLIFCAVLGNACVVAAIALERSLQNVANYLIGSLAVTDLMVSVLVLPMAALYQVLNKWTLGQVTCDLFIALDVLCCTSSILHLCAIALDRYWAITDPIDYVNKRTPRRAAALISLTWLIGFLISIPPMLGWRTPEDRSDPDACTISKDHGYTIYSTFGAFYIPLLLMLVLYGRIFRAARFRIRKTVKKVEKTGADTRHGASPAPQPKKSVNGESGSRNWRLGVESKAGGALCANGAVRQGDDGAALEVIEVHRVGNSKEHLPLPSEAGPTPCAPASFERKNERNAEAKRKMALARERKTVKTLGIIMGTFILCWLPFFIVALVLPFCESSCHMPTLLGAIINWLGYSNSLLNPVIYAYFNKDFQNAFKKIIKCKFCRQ
# Procedure, shortened: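 Dog tissue: unfixed beagle brain (4.5–15.4 yr), stored at −80 °C, cut as 10 µm hemi-coronal slices with hippocampus and cortex. Human tissue: postmortem hippocampus (PMI 3.8–5.8 h), cut at 7 µm. Slices preincubated in 50 mM Tris-HCl pH 7.4 for 10 min at room temperature, then incubated with 37–185 kBq/mL tracer at 37 °C for 1 h. […] Two 1-min ice-cold buffer washes, then 24 h phosphor-screen exposure. Binding read as DLU/mm².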
# 5-HT1A receptors [4] = biological target: T1, 5-HT1A receptors; details: 90 mins post-injection, cited from earlier work
# 5-HT1A receptors [5] = details: cited from earlier work
# 5-HT1A receptors [6] = biological target: T2, 5-HT1A receptors; details: ref Hillmer et al., 2014, cited from earlier work; for HP/CB PET ratio / Brain Uptake: human; for HP/CB PET ratio: 90 mins post-injection; for Brain Uptake: initial, 1–2 min post-injection
# [7] = [5-HT1A affinity/other receptor affinity]×100, 5-HT1A 0.6 or 2.2 nM for WAY-100635, 0.9 nM for Mefway
# 5-HT7, sequence (P34969 whole entry): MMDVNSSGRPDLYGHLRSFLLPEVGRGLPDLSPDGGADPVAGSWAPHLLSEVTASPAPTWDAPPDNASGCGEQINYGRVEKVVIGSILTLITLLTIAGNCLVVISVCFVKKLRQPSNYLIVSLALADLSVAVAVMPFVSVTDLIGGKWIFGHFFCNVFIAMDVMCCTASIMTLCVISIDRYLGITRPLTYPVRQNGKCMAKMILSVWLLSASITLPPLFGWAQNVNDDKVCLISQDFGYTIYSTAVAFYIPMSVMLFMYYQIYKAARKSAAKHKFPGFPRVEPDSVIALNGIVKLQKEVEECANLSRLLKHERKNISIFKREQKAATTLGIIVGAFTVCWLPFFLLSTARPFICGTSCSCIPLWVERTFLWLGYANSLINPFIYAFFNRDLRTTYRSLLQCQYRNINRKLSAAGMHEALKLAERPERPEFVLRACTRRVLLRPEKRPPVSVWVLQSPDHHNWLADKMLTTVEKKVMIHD
# dopamine D4, sequence (P21917 whole entry): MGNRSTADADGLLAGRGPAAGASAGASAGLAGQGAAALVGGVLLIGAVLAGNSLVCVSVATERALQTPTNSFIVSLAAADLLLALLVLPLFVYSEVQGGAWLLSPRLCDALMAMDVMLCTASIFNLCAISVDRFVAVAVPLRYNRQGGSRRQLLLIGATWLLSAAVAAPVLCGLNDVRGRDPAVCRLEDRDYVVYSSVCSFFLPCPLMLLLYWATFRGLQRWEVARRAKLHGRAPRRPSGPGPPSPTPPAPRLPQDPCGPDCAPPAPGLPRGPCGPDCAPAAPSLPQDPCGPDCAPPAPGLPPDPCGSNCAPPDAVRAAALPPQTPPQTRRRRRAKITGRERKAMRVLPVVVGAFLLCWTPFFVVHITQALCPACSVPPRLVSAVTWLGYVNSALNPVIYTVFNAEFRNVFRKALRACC
# adrenergic α1D, sequence (P25100 whole entry): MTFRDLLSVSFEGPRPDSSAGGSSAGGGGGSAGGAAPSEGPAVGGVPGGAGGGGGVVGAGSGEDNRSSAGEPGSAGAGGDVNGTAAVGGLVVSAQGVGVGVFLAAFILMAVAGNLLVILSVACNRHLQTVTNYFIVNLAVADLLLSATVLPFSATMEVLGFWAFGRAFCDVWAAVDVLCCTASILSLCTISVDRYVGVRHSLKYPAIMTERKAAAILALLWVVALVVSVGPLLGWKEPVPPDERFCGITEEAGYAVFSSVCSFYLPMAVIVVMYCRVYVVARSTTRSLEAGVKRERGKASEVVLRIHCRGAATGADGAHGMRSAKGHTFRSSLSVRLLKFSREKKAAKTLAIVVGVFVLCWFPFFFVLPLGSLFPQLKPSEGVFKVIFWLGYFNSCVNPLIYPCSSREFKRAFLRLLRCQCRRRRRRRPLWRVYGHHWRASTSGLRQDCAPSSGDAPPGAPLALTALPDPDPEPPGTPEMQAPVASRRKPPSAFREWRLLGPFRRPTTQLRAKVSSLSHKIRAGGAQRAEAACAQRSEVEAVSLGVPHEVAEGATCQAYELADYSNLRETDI
# α1B, sequence (P35368 whole entry): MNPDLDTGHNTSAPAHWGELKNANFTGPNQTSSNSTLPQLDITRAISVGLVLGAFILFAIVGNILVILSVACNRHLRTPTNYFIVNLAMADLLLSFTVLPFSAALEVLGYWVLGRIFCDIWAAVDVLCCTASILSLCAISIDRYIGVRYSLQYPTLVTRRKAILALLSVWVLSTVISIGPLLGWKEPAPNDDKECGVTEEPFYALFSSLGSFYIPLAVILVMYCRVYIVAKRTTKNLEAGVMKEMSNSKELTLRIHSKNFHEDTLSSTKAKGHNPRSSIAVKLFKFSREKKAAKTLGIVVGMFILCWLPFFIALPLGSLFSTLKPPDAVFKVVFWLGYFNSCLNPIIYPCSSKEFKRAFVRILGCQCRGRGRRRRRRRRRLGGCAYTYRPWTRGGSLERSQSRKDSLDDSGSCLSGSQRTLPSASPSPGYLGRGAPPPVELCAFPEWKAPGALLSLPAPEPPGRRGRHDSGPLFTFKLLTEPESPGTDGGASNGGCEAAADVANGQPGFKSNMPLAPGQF
# 5-HT2B, sequence (P41595 whole entry): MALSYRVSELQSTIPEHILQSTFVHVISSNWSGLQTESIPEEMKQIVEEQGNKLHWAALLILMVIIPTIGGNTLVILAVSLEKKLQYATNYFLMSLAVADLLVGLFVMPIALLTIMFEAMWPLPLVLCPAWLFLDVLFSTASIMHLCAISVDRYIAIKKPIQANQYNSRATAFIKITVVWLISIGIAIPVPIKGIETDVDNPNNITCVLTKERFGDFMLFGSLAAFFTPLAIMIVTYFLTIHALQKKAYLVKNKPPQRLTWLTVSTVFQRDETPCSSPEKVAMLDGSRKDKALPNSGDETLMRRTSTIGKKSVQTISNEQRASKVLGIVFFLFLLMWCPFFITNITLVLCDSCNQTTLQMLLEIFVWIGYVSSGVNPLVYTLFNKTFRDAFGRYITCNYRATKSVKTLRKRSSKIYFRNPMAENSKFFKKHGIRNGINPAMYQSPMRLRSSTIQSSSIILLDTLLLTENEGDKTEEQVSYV
# D2 subtype, sequence (P14416 whole entry): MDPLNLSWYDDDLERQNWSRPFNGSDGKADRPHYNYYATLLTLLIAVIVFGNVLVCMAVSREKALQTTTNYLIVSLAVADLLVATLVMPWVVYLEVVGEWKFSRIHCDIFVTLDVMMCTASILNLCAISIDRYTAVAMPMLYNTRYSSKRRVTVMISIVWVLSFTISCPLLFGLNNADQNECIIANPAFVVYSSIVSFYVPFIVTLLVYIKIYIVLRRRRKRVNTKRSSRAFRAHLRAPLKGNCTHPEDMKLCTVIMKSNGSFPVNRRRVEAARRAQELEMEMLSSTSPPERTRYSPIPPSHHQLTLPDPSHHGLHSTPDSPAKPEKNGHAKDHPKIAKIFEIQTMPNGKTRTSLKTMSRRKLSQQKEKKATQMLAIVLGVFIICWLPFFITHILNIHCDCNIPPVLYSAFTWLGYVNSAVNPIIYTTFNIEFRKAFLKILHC
smiles,measurement,setting,value
COc1ccccc1N1CCN(CCN(C(=O)C2CCC(CF)CC2)c2ccccn2)CC1 (stereo not shown) [Mefway],"% human 5HT1A Selectivity, 5-HT7",5-HT7; [7],0.30%
same,Ki,"5-HT7; read-out: Binding affinity, Ki, 5-HT7, human cloned receptor, PDSP",297 nM
same,"% human 5HT1A Selectivity, 5-HT2B",5-HT2B; [7],0.35%
same,Ki,"5-HT2B; read-out: Binding affinity, Ki, 5-HT2B, human cloned receptor, PDSP",260 nM
same,"% human 5HT1A Selectivity, α1B",α1B; [7],0.18%
same,Ki,"α1B; read-out: Binding affinity, Ki, α1B, human cloned receptor, PDSP",505 nM
same,"% human 5HT1A Selectivity, α1D",adrenergic α1D; [7],1.58%
same,Ki,"adrenergic α1D; read-out: Binding affinity, Ki, α1D, human cloned receptor, PDSP",57 nM
same,"% human 5HT1A Selectivity, D4",dopamine D4; [7],0.71%
same,Ki,"dopamine D4; read-out: Binding affinity, Ki, D4, human cloned receptor, PDSP",126 nM
same,Ki,D2 subtype,188 nM
same,IC50,[1],> 30000 nM
same,Binding displaced in hippocampus and cortex,"5-HT1A receptors [2]; in the presence of 10 μM of WAY-100635, rat (all the species)",> 95%
same,"Ratio in cortical regions, autoradiography",5-HT1A receptors [2]; rats,> 10
same,"Ratio of hippocampus to cerebellum, autoradiography","5-HT1A receptors [2]; rats, brain slices incubated for one hr",30
same,"Ratio of raphe to cerebellum, autoradiography","5-HT1A receptors [2]; rats, horizontal sections",23
same,"Ratio of hippocampus versus white matter, autoradiography",5-HT1A receptors [3]; human hippocampus sections,13
same,Binding displaced in hippocampus and cortex,"5-HT1A receptors [3]; in the presence of 10 μM of WAY-100635, human (all the species)",> 95%
same,HP/CB PET ratio,"5-HT1A receptors [4]; ref Saigal et al., 2013, listed as 18F-Mefway",10
same,HP/CB PET ratio,"5-HT1A receptors [4]; ref Saigal et al., 2013",10 ^g
same,Raphe ratio with respect to cerebellum,"5-HT1A receptors [5]; monkey, higher resolution P4 scanner, ref Wooten et al., 2011b",greater than 3
same,HP/CB PET ratio,"5-HT1A receptors [5]; monkey, 90 mins post-injection, ref Saigal et al., 2006, Wooten et al., 2011b",10 ^f
same,Raphe BPND,"5-HT1A receptors [5]; monkey, ref Wooten et al., 2011b",greater than 3
same,Raphe ratio with respect to cerebellum,"5-HT1A receptors [5]; monkeys, EXACT HR+ PET scanner, ref Saigal et al., 2006",approximately 2
same,Raphe to cerebellum ratio,"5-HT1A receptors [5]; monkeys, scanner not stated (abstract)",approximately 3
same,Adverse or pharmacologic effects in human subjects,"5-HT1A receptors [6]; approximately 185 MBq bolus, 6 subjects",no adverse or clinically detectable pharmacologic effects
same,"Binding potential HP, BPND",5-HT1A receptors [6]; human hippocampus,2.7 ^i
same,HP/CB PET ratio,5-HT1A receptors [6],4 ^i
same,HP/CB PET ratio,5-HT1A receptors [6]; listed as 18F-Mefway,4
same,Brain Uptake,5-HT1A receptors [6],0.002 ^e %ID/cc
same,Brain Uptake,5-HT1A receptors [6]; listed as 18F-Mefway,0.002 %ID/cc
